# Measurements from PMC4804703 (ACS chemical neuroscience, 2015).
# Entries after “also recorded” stand apart in the source; their conditions may differ. Read-outs that look alike come from different tables or passages of the source.
# Tests used:
# recombinant hCB1R = conditions: cited from earlier work
# hCB1R = hCB1R (Homo sapiens, UniProt P21554); assay: Cellular cAMP assay, forskolin-stimulated, Flp-In-293 cells; type: cell-based; conditions: for potency relative to AEA, inhibition of forskolin-stimulated cAMP production: greater than the potency reported for AEA in this assay
# rat CB1R (rCB1R) = conditions: cited from earlier work; for selectivity vs CB2R: rCB1R vs CB2R
# [1] = molecular target: CB1R in mouse hippocampus (Mus musculus, UniProt P47746); assay: [^35S]GTPγS binding, mouse hippocampus membranes; type: biochemical; conditions: for EC50: read-out: EC50, stimulation of [^35S]GTPγS binding, n = 3–4
# [2] = Binding to membranes from nontransfected cells; conditions: membranes from nontransfected Flp-In-293 cells; data not shown
# How it was run: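 Membranes from non-transfected Flp-In-293 cells were prepared by cavitation and ultracentrifugation and resuspended in TME (25 mM Tris-HCl, 5 mM MgCl₂, 1 mM EDTA, pH 7.4). […] Filters were washed in ice-cold buffer and counted by scintillation.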
# hCB1R C7.38(382)S [3] = molecular target: T1, hCB1R C7.38(382)S (Homo sapiens, UniProt P21554, C382S); assay: Covalent labeling assay; type: binding; conditions: C7.38(382)S mutant; 20 nM AM3677
# How it was run: (§1)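 Flp-In-293 membranes stably expressing the Cys→Ser hCB1R mutant, at 0.8 mg/mL in TME-0.1% BSA, were preincubated with 20 nM test compound (controls without) at 30 °C for 1 h. Unbound probe was removed by 27 000g spins, TME-1% BSA washes (one 20 min at 30 °C) and TME washes.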
# [4] = system: Flp-In cells that were not transfected with CB1Rs; assay: Cellular cAMP assay, non-transfected control cells; type: cell-based; conditions: routine control; data not shown
# hCB1R C1.55(139)S [5] = molecular target: T2, hCB1R C1.55(139)S (Homo sapiens, UniProt P21554, C139S); assay: Covalent labeling assay; type: binding; conditions: C1.55(139)S mutant; 20 nM AM3677
# How it was run: as §1
# hCB1R C6.47(355)S [6] = molecular target: T3, hCB1R C6.47(355)S (Homo sapiens, UniProt P21554, C355S); assay: Covalent labeling assay; type: binding; conditions: C6.47(355)S mutant; AM3677 10-fold apparent Ki
# How it was run: as §1
# hCB1R C4.47(238)S [7] = molecular target: T4, hCB1R C4.47(238)S (Homo sapiens, UniProt P21554, C238S); assay: Covalent labeling assay; type: binding; conditions: C4.47(238)S mutant
# How it was run: as §1
# [8] = molecular target: hemagglutinin (HA)-tagged rCB1R (Rattus norvegicus, UniProt P20272); assay: CB1R internalization, HEK293 cells; type: cell-based; conditions: 30 min at 37 °C; best-fit sigmoidal curve
# hCB1R C7.42(386)S [9] = molecular target: T5, hCB1R C7.42(386)S (Homo sapiens, UniProt P21554, C386S); assay: Competition binding with [^3H]CP55,940, Flp-In-293 membranes; conditions: read-out: apparent Ki (95% CI); C7.42(386)S mutant; [^3H]CP55,940 0.75 nM
# hCB1R C7.38(382)S [10] = molecular target: T1, hCB1R C7.38(382)S; assay: as above; conditions: read-out: apparent Ki (95% CI); C7.38(382)S mutant; [^3H]CP55,940 0.75 nM
# hCB1R C4.47(238)S [11] = molecular target: T4, hCB1R C4.47(238)S; assay: as above; conditions: read-out: apparent Ki (95% CI); C4.47(238)S mutant; [^3H]CP55,940 0.75 nM
# hCB1R C1.55(139)S [12] = molecular target: T2, hCB1R C1.55(139)S; assay: as above; conditions: read-out: apparent Ki (95% CI); C1.55(139)S mutant; [^3H]CP55,940 0.75 nM
# hCB1R C7.42(386)S [13] = molecular target: T5, hCB1R C7.42(386)S; assay: Covalent labeling assay; type: binding; conditions: C7.42(386)S mutant; 20 nM AM3677
# How it was run: as §1
# hCB1R C6.47(355)S [14] = molecular target: T3, hCB1R C6.47(355)S; assay: Competition binding with [^3H]CP55,940, Flp-In-293 membranes; conditions: read-out: apparent Ki (95% CI); C6.47(355)S mutant; [^3H]CP55,940 0.75 nM
# [15] = molecular target: WT and Cys mutant hCB1R variants; assay: Saturation binding of [^3H]CP55,940, Flp-In-293 membranes; set-up: species or system human; conditions: average across all six hCB1R variants; mean ± SEM, n = 6
# Sequence of hCB1R (P21554 whole entry): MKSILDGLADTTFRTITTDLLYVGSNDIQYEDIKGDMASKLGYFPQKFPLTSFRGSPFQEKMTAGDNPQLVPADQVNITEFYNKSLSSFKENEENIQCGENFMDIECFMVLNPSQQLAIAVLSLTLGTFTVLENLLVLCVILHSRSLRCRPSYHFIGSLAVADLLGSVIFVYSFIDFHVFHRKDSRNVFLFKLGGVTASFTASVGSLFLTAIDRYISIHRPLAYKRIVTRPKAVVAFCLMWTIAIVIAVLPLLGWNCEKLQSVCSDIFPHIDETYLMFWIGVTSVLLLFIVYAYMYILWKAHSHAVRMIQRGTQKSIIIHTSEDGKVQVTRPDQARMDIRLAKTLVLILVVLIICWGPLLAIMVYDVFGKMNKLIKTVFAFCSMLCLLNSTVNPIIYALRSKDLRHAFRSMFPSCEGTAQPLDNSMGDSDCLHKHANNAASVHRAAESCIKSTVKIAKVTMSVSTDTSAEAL
# Sequence of CB1R in mouse hippocampus (P47746 whole entry): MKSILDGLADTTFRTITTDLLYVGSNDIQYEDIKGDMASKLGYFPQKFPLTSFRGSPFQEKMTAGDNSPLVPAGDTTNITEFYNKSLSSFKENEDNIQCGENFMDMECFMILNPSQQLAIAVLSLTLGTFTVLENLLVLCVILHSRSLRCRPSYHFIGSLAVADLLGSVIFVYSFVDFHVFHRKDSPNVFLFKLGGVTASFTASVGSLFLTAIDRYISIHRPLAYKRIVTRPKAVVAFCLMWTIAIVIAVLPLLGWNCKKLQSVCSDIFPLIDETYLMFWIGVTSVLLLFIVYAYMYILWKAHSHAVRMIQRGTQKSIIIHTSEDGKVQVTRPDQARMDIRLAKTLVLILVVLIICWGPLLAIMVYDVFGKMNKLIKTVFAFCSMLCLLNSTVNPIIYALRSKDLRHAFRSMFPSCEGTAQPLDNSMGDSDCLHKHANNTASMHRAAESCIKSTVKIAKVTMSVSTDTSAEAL
# T4 sequence (P21554 whole entry C238S): as the sequence (P21554 whole entry) above, with C238S counted along it
# T3 sequence (P21554 whole entry C355S): as the sequence (P21554 whole entry) above, with C355S counted along it
# T5 sequence (P21554 whole entry C386S): as the sequence (P21554 whole entry) above, with C386S counted along it
# T2 sequence (P21554 whole entry C139S): as the sequence (P21554 whole entry) above, with C139S counted along it
# T1 sequence (P21554 whole entry C382S): as the sequence (P21554 whole entry) above, with C382S counted along it
# Sequence of hemagglutinin (HA)-tagged rCB1R (P20272 whole entry): as the sequence (P47746 whole entry) above, with D95E counted along it
smiles,measurement,setting,value
"CCCCC/C=C\C/C=C\C/C=C\C/C=C\CCCC(=O)NC1CC1 [ACPA, (5Z,8Z,11Z,14Z)-eicosa-5,8,11,14-tetraenoic acid cyclopropylamide]",agonist type,recombinant hCB1R,full agonist
same,"potency relative to AEA, inhibition of forskolin-stimulated cAMP production",hCB1R,~ 200 fold
same,selectivity vs CB2R,rat CB1R (rCB1R),60 to 300 fold
same,Ki,"rat CB1R (rCB1R); read-out: apparent Ki, rCB1R, [^3H]CP55,940 as competitive radioligand",2.2 to 2.7 nM
"CCCCC/C=C\C/C=C\C/C=C\C/C=C\CCCC(=O)NCCO [AEA, arachidonoylethanolamide, reference compound]",Emax,"[1]; read-out: maximum response, [^35S]GTPγS binding",34 ± 1.5%
same,Ki,rat CB1R (rCB1R); rCB1R,61 nM
"O=C(CCC/C=C\C/C=C\C/C=C\C/C=C\CCCCCN=C=S)NC1CC1 [AM3677, 20-isothiocyanato-eciosa-5,8,11,14-tetraenoic acid cyclopropylamide]",specific binding,[2],No specific
same,degree of irreversible labeling,hCB1R C7.38(382)S [3],comparable to that displayed by WT hCB1R
same,"potency relative to AEA, [^35S]GTPγS binding",[1]; more potent than AEA,~100 fold
same,"potency relative to CP55,940, [^35S]GTPγS binding","[1]; more potent than CP55,940",~ 23 fold
same,EC50,[1]; mean ± SEM,50 ± 20 nM
same,"maximum response, [^35S]GTPγS binding","[1]; relative to CP55,940 (maximum = response to 10 μM CP55,940), mean ± SEM, n = 3",32 ± 2.1%
same,effect on cAMP in non-transfected cells,[4],had no effect
same,degree of irreversible labeling,hCB1R C1.55(139)S [5],comparable to that displayed by WT hCB1R
same,"effect of AM3677 preincubation on Bmax for [^3H]CP55,940 (irreversible binding)",hCB1R C6.47(355)S [6],unaffected; also recorded: did not affect
same,degree of irreversible labeling,hCB1R C4.47(238)S [7]; 20 nM AM3677,comparable to that displayed by WT hCB1R
same,"reduction of [^3H]CP55,940 specific binding (Bmax)",hCB1R C4.47(238)S [7]; AM3677 at 10-fold its apparent Ki,at least 43%
same,maximum internalization,[8],~ 42%
same,"maximal efficacy, inhibition of forskolin-activated cAMP formation",hCB1R; at micromolar concentrations,~ 60%
same,"potency relative to AEA, inhibition of forskolin-stimulated cAMP production",hCB1R,~ 200 fold
same,IC50,"hCB1R; read-out: IC50, inhibition of forskolin-activated cAMP formation, Flp-In-293 cells overexpressing hCB1R, 5 μM forskolin, mean ± SEM, n = 3",27.1 ± 2.2 nM
same,Ki,hCB1R C7.42(386)S [9],1.6 nM
same,selectivity vs CB2R,rat CB1R (rCB1R),~ 40 fold
same,manner of binding,rat CB1R (rCB1R); rCB1R,irreversible
same,Ki,hCB1R C7.38(382)S [10],1.9 nM
same,Ki,hCB1R C4.47(238)S [11],2.4 nM
same,Ki,hCB1R C1.55(139)S [12],2.3 nM
same,degree of irreversible labeling,hCB1R C7.42(386)S [13],comparable to that displayed by WT hCB1R
same,Ki,hCB1R C6.47(355)S [14],2.2 nM
"CCCCCCC(C)(C)c1ccc([C@@H]2C[C@H](O)CC[C@H]2CCCO)c(O)c1 [CP55,940, reference compound]",specific binding,[2],No specific
same,EC50,[1]; mean ± SEM,1100 ± 200 nM
same,Kd,[15],5.4 ± 0.8 nM
